Values after ≈ are worked out from the molar mass of the structure shown.
How the values were obtained:
[1] = tested on: Staphylococcus epidermidis; experiment: Antibacterial activity against Staphylococcus epidermidis; assay type: functional
Outline: (§1)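 Broth microdilution MIC per CLSI guidelines in Mueller-Hinton broth: serial 2-fold dilutions, inoculum 5 × 10⁵ CFU/mL in equal volume, 35 °C for 16-20 h. MIC = lowest concentration with no visible turbidity. Recent clinical isolates (43 total, Gram-positive and Gram-negative); values given as MIC ranges, MIC₅₀ and MIC₉₀ per species.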

Staphylococcus aureus [2] = experiment: Antibacterial activity against methicillin-susceptible Staphylococcus aureus; assay type: functional; outline: as §1
Staphylococcus aureus [3] = experiment: Antibacterial activity against methicillin-resistant Staphylococcus aureus; assay type: functional
Outline: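 Clinical isolates (3 MRSA in a 43-strain panel). Broth microdilution per CLSI, serial 2-fold dilutions in Mueller-Hinton broth, inoculum 5 × 10⁵ CFU/mL, 35 °C for 16-20 h. MIC = lowest concentration with no visible turbidity; reported as MIC range, MIC₅₀ and MIC₉₀ across isolates.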

Enterococcus = experiment: Antibacterial activity against Enterococcus spp; assay type: functional; outline: as §1
Streptococcus pneumoniae = experiment: Antibacterial activity against Streptococcus pneumoniae; assay type: functional; outline: as §1
Haemophilus influenzae = experiment: Antibacterial activity against Haemophilus influenzae; assay type: functional; outline: as §1
Streptococcus pyogenes = experiment: Antibacterial activity against Streptococcus pyogenes; assay type: functional; outline: as §1
[4] = Viability of human TPC1 cell line at 128 uM after 21 hrs; assay type: cell-based; settings: TPC1 cells, read-out: Activity
Outline: (§2)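 Human TPC1 cells seeded at 40 000/well in supplemented DMEM, grown overnight at 37 °C, 5% CO₂. Fresh medium with compound (0-128 µM, 2-fold steps), six parallel wells per concentration and controls, exposed 3, 6 or 21 h. MTT (5 mg/mL stock diluted 1:15 in medium) for 3 h, acidified 2-propanol solubilization, OD 600 nm; viability relative to control.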

[5] = Viability of human TPC1 cell line at 32 uM after 21 hrs; assay type: cell-based; settings: TPC1 cells, read-out: Activity; outline: as §2
[6] = Viability of human TPC1 cell line at 8 uM after 21 hrs; assay type: cell-based; settings: TPC1 cells, read-out: Activity; outline: as §2
[7] = Viability of human TPC1 cell line at 128 uM after 3 hrs; assay type: cell-based; settings: TPC1 cells, read-out: Activity; outline: as §2

Structure (SMILES): C[C@@H](O)[C@H]1C(=O)N2C(C(=O)O)=C(SCCNC=N)C[C@H]12 [IMIPENEM ANHYDROUS]
- MIC50 [1]: < 0.06 µg/mL
- MIC90 [1]: 1 µg/mL (≈ 3.34 µM)
- MIC50 (Staphylococcus aureus [2]): < 0.06 µg/mL
- MIC90 (Staphylococcus aureus [2]): < 0.06 µg/mL
- MIC50 (Staphylococcus aureus [3]): 64 µg/mL (≈ 214 µM)
- MIC90 (Staphylococcus aureus [3]): 128 µg/mL (≈ 428 µM)
- MIC50 (Enterococcus): 0.5 µg/mL (≈ 1.67 µM)
- MIC90 (Enterococcus): > 128 µg/mL
- MIC50 (Streptococcus pneumoniae): 0.12 µg/mL (≈ 0.401 µM)
- MIC90 (Streptococcus pneumoniae): 1 µg/mL (≈ 3.34 µM)
- MIC50 (Haemophilus influenzae): < 0.06 µg/mL
- MIC90 (Haemophilus influenzae): 0.12 µg/mL (≈ 0.401 µM)
- MIC50 (Streptococcus pyogenes): < 0.06 µg/mL
- MIC90 (Streptococcus pyogenes): < 0.06 µg/mL

Structure (SMILES): COc1cc(C(=O)O[C@H](C)[C@H]2C(=O)N/C2=C\C(=O)OCc2ccccc2)cc(OC)c1O
- MIC50 [1]: 2 µg/mL (≈ 4.53 µM)
- MIC90 [1]: 64 µg/mL (≈ 145 µM)
- viability at 21 h, 128 µM [4]: 64%
- viability at 21 h, 32 µM [5]: 81%
- MIC50 (Staphylococcus aureus [2]): 16 µg/mL (≈ 36.2 µM)
- MIC90 (Staphylococcus aureus [2]): 128 µg/mL (≈ 290 µM)
- MIC50 (Staphylococcus aureus [3]): 32 µg/mL (≈ 72.5 µM)
- MIC90 (Staphylococcus aureus [3]): 64 µg/mL (≈ 145 µM)
- MIC50 (Enterococcus): 128 µg/mL (≈ 290 µM)
- MIC90 (Enterococcus): > 128 µg/mL
- MIC50 (Streptococcus pneumoniae): 128 µg/mL (≈ 290 µM)
- MIC90 (Streptococcus pneumoniae): 128 µg/mL (≈ 290 µM)
- MIC50 (Haemophilus influenzae): 64 µg/mL (≈ 145 µM)
- MIC90 (Haemophilus influenzae): 128 µg/mL (≈ 290 µM)
- MIC50 (Streptococcus pyogenes): 128 µg/mL (≈ 290 µM)
- MIC90 (Streptococcus pyogenes): 128 µg/mL (≈ 290 µM)

Structure (SMILES): CCOC(=O)/C=C1\NC(=O)[C@@H]1Cl
- MIC50 [1]: 16 µg/mL (≈ 84.4 µM)
- MIC90 [1]: 32 µg/mL (≈ 169 µM)
- MIC50 (Staphylococcus aureus [2]): 32 µg/mL (≈ 169 µM)
- MIC90 (Staphylococcus aureus [2]): 64 µg/mL (≈ 338 µM)
- MIC50 (Staphylococcus aureus [3]): 128 µg/mL (≈ 675 µM)
- MIC90 (Staphylococcus aureus [3]): 128 µg/mL (≈ 675 µM)
- MIC50 (Enterococcus): > 128 µg/mL
- MIC90 (Enterococcus): > 128 µg/mL
- MIC50 (Streptococcus pneumoniae): 128 µg/mL (≈ 675 µM)
- MIC90 (Streptococcus pneumoniae): 128 µg/mL (≈ 675 µM)
- MIC50 (Haemophilus influenzae): 32 µg/mL (≈ 169 µM)
- MIC90 (Haemophilus influenzae): 32 µg/mL (≈ 169 µM)
- MIC50 (Streptococcus pyogenes): 128 µg/mL (≈ 675 µM)
- MIC90 (Streptococcus pyogenes): 128 µg/mL (≈ 675 µM)

Structure (SMILES): O=C(/C=C1\NC(=O)[C@@H]1Cl)OCc1ccccc1
- MIC50 [1]: 8 µg/mL (≈ 31.8 µM)
- MIC90 [1]: 32 µg/mL (≈ 127 µM)
- viability at 21 h, 128 µM [4]: 23%
- MIC50 (Staphylococcus aureus [2]): 8 µg/mL (≈ 31.8 µM)
- MIC90 (Staphylococcus aureus [2]): 16 µg/mL (≈ 63.6 µM)
- viability at 21 h, 8 µM [6]: 81%
- viability at 3 h, 128 µM [7]: 48%
- MIC50 (Staphylococcus aureus [3]): 16 µg/mL (≈ 63.6 µM)
- MIC90 (Staphylococcus aureus [3]): 32 µg/mL (≈ 127 µM)
- MIC50 (Enterococcus): 16 µg/mL (≈ 63.6 µM)
- MIC90 (Enterococcus): 16 µg/mL (≈ 63.6 µM)
- MIC50 (Streptococcus pneumoniae): 128 µg/mL (≈ 509 µM)
- MIC90 (Streptococcus pneumoniae): 128 µg/mL (≈ 509 µM)
- MIC50 (Haemophilus influenzae): 1 µg/mL (≈ 3.97 µM)
- MIC90 (Haemophilus influenzae): 2 µg/mL (≈ 7.95 µM)
- MIC50 (Streptococcus pyogenes): 32 µg/mL (≈ 127 µM)
- MIC90 (Streptococcus pyogenes): 128 µg/mL (≈ 509 µM)

Structure (SMILES): C[C@@H](O)[C@H]1C(=O)N2C(C(=O)O)=C(S[C@@H]3CN[C@H](C(=O)N(C)C)C3)[C@H](C)[C@H]12 [MEROPENEM]
- MIC50 [1]: < 0.12 µg/mL
- MIC90 [1]: 64 µg/mL (≈ 167 µM)
- MIC50 (Staphylococcus aureus [2]): < 0.06 µg/mL
- MIC90 (Staphylococcus aureus [2]): < 0.06 µg/mL
- MIC50 (Staphylococcus aureus [3]): 32 µg/mL (≈ 83.4 µM)
- MIC90 (Staphylococcus aureus [3]): 32 µg/mL (≈ 83.4 µM)
- MIC50 (Enterococcus): 2 µg/mL (≈ 5.22 µM)
- MIC90 (Enterococcus): > 128 µg/mL
- MIC50 (Streptococcus pneumoniae): < 0.06 µg/mL
- MIC90 (Streptococcus pneumoniae): 2 µg/mL (≈ 5.22 µM)
- MIC50 (Haemophilus influenzae): < 0.06 µg/mL
- MIC90 (Haemophilus influenzae): < 0.06 µg/mL
- MIC50 (Streptococcus pyogenes): < 0.06 µg/mL
- MIC90 (Streptococcus pyogenes): < 0.06 µg/mL

From ChEMBL document CHEMBL1147665, “Design, synthesis, and biological evaluation of 4-alkyliden-beta lactams: new products with promising antibiotic activity against resistant bacteria” (J Med Chem, 2006)
